Measured values from ChEMBL document CHEMBL4392843, “Structure and biological evaluation of new cyclic and acyclic laxaphycin-A type peptides” (Bioorg Med Chem, 2019).
Activity calls are given as the source filed them. No cut-off for these calls is given here. Numbered stars: 1 amine (or outer) side, 2 acyl side, 3 side chain; on linkers, the order of the positions; unused ones are H or OH. Square brackets hold non-standard residues; d marks the D form. Peptide text beside a SMILES is read from it. dβ3hAhp = CCCCC[C@H](CC(=O)[*:2])N[*:1]; d(aIle) = CC[C@H](C)[C@@H](N)C(=O)O; Hyp = O=C(O)[C@@H]1C[C@@H](O)CN1; X1 = C/C=C(/N[*:1])C(=O)[*:2]; hSer = N[C@@H](CCO)C(=O)O

Tests used:
[1] = system: SH-SY5Y; assay: Induction of autophagy in human SH-SY5Y cells assessed as LC3-2/LC3-1 ratio at 10 uM measured after 6 hrs by Western blot analysis (reference value: 2.6 +/- 0.3); assay type: functional
[2] = system: SH-SY5Y; assay: Cytotoxicity against human SH-SY5Y cells assessed as reduction in cell viability measured after 24 hrs by MTT assay; assay type: cell-based
Outline: (§1)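 SH-SY5Y cells (ATCC CRL2266) in DMEM/F-12 with 10% FBS, 1% glutamax and penicillin/streptomycin, 37 °C, 5% CO2. Compounds were added to the medium (0.01, 0.05, 0.1 and 1 µM listed) for 24 or 6 h. Cells were then given 500 µg/mL MTT for 1 h and solubilized in 5% SDS, with A595 read. Saponin death-control absorbance was subtracted. IC50 reported with 95% CI and R².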

[3] = system: SH-SY5Y; assay: Effect on cell viability in human SH-SY5Y cells up to 10 uM after 1 hr by MTT assay; assay type: cell-based
[4] = system: SH-SY5Y; assay: Cytotoxicity against human SH-SY5Y cells assessed as reduction in cell viability measured after 6 hrs by MTT assay; assay type: cell-based; settings: for IC50: Homo sapiens, SH-SY5Y, 6 h; for Cytotoxicity call (toxic / non-toxic): sh-sy5y; outline: as §1
[5] = system: SH-SY5Y; assay: Induction of apoptosis in human SH-SY5Y cells assessed as increase in apoptotic cells at 10 uM measured after 6 hrs by Annexin V-FITC/propidium iodide staining based flow cytometry; assay type: cell-based
Outline: (§2)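 SH-SY5Y cells (1×10^6 per well) were treated with 10 µM for 6 h, washed in PBS, and stained with annexin V-FITC/propidium iodide in binding buffer for 15 min. Imaging flow cytometry counted 10000 events. Viable, apoptotic and necrotic populations are given as % of untreated cells, mean ± SEM of three independent experiments in triplicate.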

[6] = system: SH-SY5Y; assay: Effect on mitochondrial membrane potential in human SH-SY5Y cells up to 10 uM measured after 6 hrs by TMRM assay
[7] = system: SH-SY5Y; assay: Cytotoxicity against human SH-SY5Y cells assessed as reduction in cell viability measured after 24 hrs by LDH release assay; assay type: cell-based
Outline: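 SH-SY5Y cells in DMEM/F-12 with 10% FBS at 37 °C, 5% CO2, exposed to compounds in the medium for 24 h. LDH release was measured with a commercial LDH-cytotoxicity kit per its protocol as the viability indicator. IC50 reported with 95% CI and R².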

[8] = system: SH-SY5Y; assay: Induction of apoptosis in human SH-SY5Y cells assessed as decrease in viable cells at 10 uM measured after 6 hrs by Annexin V-FITC/propidium iodide staining based flow cytometry; assay type: cell-based; outline: as §2
[9] = system: SH-SY5Y; assay: Inhibition of reactive oxygen species production in human SH-SY5Y cells up to 10 uM measured after 1 hr by DCFH-DA dye based fluorescence assay; assay type: cell-based
Outline: (§3)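 SH-SY5Y cells were exposed to compounds (6 h; 1 h also run), washed in saline, and loaded with 20 µM DCF-DA for 30 min at 37 °C. They were then held 30 min at room temperature for de-esterification. DCF fluorescence was read at 475 nm excitation and 525 nm emission, expressed as % of diluent-treated controls, with four independent experiments in triplicate.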

[10] = system: SH-SY5Y; assay: Induction of autophagy in human SH-SY5Y cells assessed as increase in cytoplasmic p62 levels at 10 uM measured after 6 hrs by Western blot analysis; assay type: functional, cell-based
Outline: (§4)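 SH-SY5Y cells were treated with 10 µM for 6 h and lysed in ice-cold hypotonic Tris buffer (pH 7.4) with 1% Triton X-100 and inhibitors. The cytosolic fraction was taken at 3000 rpm; membrane fraction came via nuclear extraction buffer. 20 µg protein was run on 10% SDS-PAGE with chemiluminescent detection. Read-outs were LC3II/LC3I ratio or % of untreated (p-mTOR, p62); three experiments in triplicate, blots run in duplicate.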

[11] = system: SH-SY5Y; assay: Induction of autophagy in human SH-SY5Y cells assessed as phosphorylated mTOR level at 10 uM measured after 6 hrs by Western blot analysis (reference value: 100%); assay type: functional; outline: as §4
[12] = system: SH-SY5Y; assay: Inhibition of reactive oxygen species production in human SH-SY5Y cells up to 10 uM measured after 6 hrs by DCFH-DA dye based fluorescence assay relative to control; assay type: cell-based; parameters: scale not given: the % may be the effect or the level left; outline: as §3
[13] = system: SH-SY5Y; assay: Induction of autophagy in human SH-SY5Y cells assessed as decrease in cytoplasmic p62 levels at 10 uM measured after 6 hrs by Western blot analysis; assay type: functional; settings: in the assay text read “membrane” for “cytoplasmic”; outline: as §4
[14] = system: SH-SY5Y; assay: Induction of apoptosis in human SH-SY5Y cells assessed as increase in necrotic cells at 10 uM measured after 6 hrs by Annexin V-FITC/propidium iodide staining based flow cytometry; assay type: cell-based; outline: as §2
[15] = system: SH-SY5Y; assay: Induction of autophagy in human SH-SY5Y cells assessed as increase in LC3-2/LC3-1 ratio at 10 uM measured after 6 hrs by Western blot analysis; assay type: functional, cell-based; outline: as §4
[16] = system: SH-SY5Y; assay: Cytotoxicity against human SH-SY5Y cells assessed as decrease in cell viability at 10 uM measured after 6 to 24 hrs by MTT assay relative to control; assay type: cell-based
[17] = system: SH-SY5Y; assay: Effect on cell viability in human SH-SY5Y cells up to 10 uM after 6 hrs by MTT assay; assay type: cell-based
[18] = Homo sapiens, SH-SY5Y, 24 h, read-out: IC50

Q: With `C/C=C1/NC(=O)[C@H](CCO)NC(=O)C[C@@H](CCCCC)NC(=O)CNC(=O)[C@H](CC(C)C)NC(=O)[C@@H](C(C)C)NC(=O)[C@H]([C@@H](C)CC)NC(=O)[C@@H](CC(C)C)NC(=O)[C@@H](Cc2ccccc2)NC(=O)[C@H](CCO)NC(=O)[C@@H]2C[C@@H](O)CN2C1=O` as the compound, how does the Ratio [1] read?
A: The Ratio was 6.4.

Q: What about the IC50 [2, 18] of the same compound?
A: The IC50 was 5.6 µM.

Q: And the Activity [3]?
A: Its Activity is “Non-Toxic”.

Q: And the IC50 [4]?
A: Its IC50 is 3.7 µM.

Q: What about the Activity [5] of the same compound?
A: Its Activity is “Non-Toxic”.

Q: What about the Activity [6] of the same compound?
A: The Activity was “Toxic”.

Q: And the IC50 [7, 18]?
A: The IC50 was 12.4 µM.

Q: What about the Activity [8] of the same compound?
A: The Activity was “Toxic”.

Q: What about the Activity [9] of the same compound?
A: Its Activity is “Toxic”.

Q: What about the Activity [10] of the same compound?
A: The Activity was “Active”.

Q: And the Activity [11]?
A: Its Activity is 70.7%.

Q: What about the Activity [12] of the same compound?
A: Its Activity is “Toxic”.

Q: And the Activity [13]?
A: Its Activity is “Active”.

Q: What about the Activity [14] of the same compound?
A: Its Activity is “Non-Toxic”.

Q: How did the Activity [15] turn out when `C/C=C1/NC(=O)[C@H](CCO)NC(=O)C[C@@H](CCCCC)NC(=O)CNC(=O)[C@H](CC(C)C)NC(=O)[C@@H]([C@@H](C)CC)NC(=O)[C@H](C(C)C)NC(=O)[C@@H](CC(C)C)NC(=O)[C@@H](Cc2ccccc2)NC(=O)[C@H](CCO)NC(=O)[C@@H]2C[C@@H](O)CN2C1=O` was run?
A: The Activity was “Active”.

Q: What about the IC50 [2, 18] of the same compound?
A: The IC50 was 0.6 µM.

Q: What about the IC50 [4] of the same compound?
A: The IC50 was 1.3 µM.

Q: What about the Activity [5] of the same compound?
A: Its Activity is “Non-Toxic”.

Q: And the Activity [6]?
A: Its Activity is “Toxic”.

Q: And the IC50 [7, 18]?
A: Its IC50 is 3.6 µM.

Q: What about the Activity [8] of the same compound?
A: Its Activity is “Toxic”.

Q: And the Activity [10]?
A: The Activity was “Active”.

Q: What about the Activity [11] of the same compound?
A: Its Activity is 73.1%.

Q: What about the Activity [13] of the same compound?
A: The Activity was 15.8%.

Q: And the Activity [14]?
A: The Activity was “Non-Toxic”.

Q: `C/C=C(/NC(=O)[C@H](CCO)NC(=O)C[C@H](N)CCCCC)C(=O)N1C[C@H](O)C[C@H]1C(=O)N[C@@H](CCO)C(=O)N[C@H](Cc1ccccc1)C(=O)N[C@H](CC(C)C)C(=O)N[C@H](C(=O)N[C@@H](C(=O)O)[C@@H](C)CC)[C@@H](C)CC` was tested. Which IC50 ([2]; sh-sy5y) did it give?
A: The IC50 was “Non-Toxic”.

Q: And the “Cytotoxicity call (toxic / non-toxic)” value [4]?
A: Its value is “Non-Toxic”.

Q: And the IC50 ([7]; sh-sy5y)?
A: The IC50 was “Non-Toxic”.

Q: `C/C=C(/NC(=O)[C@H](CCO)NC(=O)C[C@H](N)CCCCC)C(=O)N1C[C@H](O)C[C@H]1C(=O)N[C@@H](CCO)C(=O)N[C@H](Cc1ccccc1)C(=O)N[C@H](CC(C)C)C(=O)N[C@H](C(=O)N[C@@H](C(=O)N[C@@H](CC(C)C)C(=O)O)[C@@H](C)CC)[C@@H](C)CC` was tested. Which Ratio [1] did it give?
A: The Ratio was 6.7.

Q: And the Activity [16]?
A: The Activity was 50%.

Q: What about the IC50 ([2]; sh-sy5y) of the same compound?
A: The IC50 was “Toxic”.

Q: What about the Activity [3] of the same compound?
A: Its Activity is “Non-Toxic”.

Q: What about the “Cytotoxicity call (toxic / non-toxic)” value [4] of the same compound?
A: The value was “Toxic”.

Q: And the Activity [6]?
A: Its Activity is “Toxic”.

Q: What about the Activity [17] of the same compound?
A: The Activity was “Non-Toxic”.

Q: And the IC50 ([7]; sh-sy5y)?
A: The IC50 was “Non-Toxic”.

Q: And the Activity [9]?
A: Its Activity is “Toxic”.

Q: What about the Activity [10] of the same compound?
A: The Activity was “Active”.

Q: And the Activity [11]?
A: The Activity was 70.3%.

Q: What about the Activity [12] of the same compound?
A: The Activity was 40%.

Q: And the Activity [13]?
A: The Activity was “Active”.

Q: For `C/C=C1/NC(=O)[C@H](CCO)NC(=O)C[C@@H](CCCCC)NC(=O)CNC(=O)[C@H](CC(C)C)NC(=O)[C@@H]([C@@H](C)CC)NC(=O)[C@H]([C@@H](C)CC)NC(=O)[C@@H](CC(C)C)NC(=O)[C@@H](Cc2ccccc2)NC(=O)[C@H](CCO)NC(=O)[C@@H]2C[C@@H](O)CN2C1=O` [LAXAPHYCIN A] (cyclo(G[dβ3hAhp][hSer][X1][Hyp][hSer][dF][dL]I[d(aIle)]L)), which IC50 ([2]; sh-sy5y) is on record?
A: The IC50 was “Non-Toxic”.

Q: What about the “Cytotoxicity call (toxic / non-toxic)” value [4] of the same compound?
A: Its value is “Non-Toxic”.

Q: And the IC50 ([7]; sh-sy5y)?
A: Its IC50 is “Non-Toxic”.
